Rows were chosen to be rich in hits. Some 2.9% of all compounds tested hit in one or more screens of this group.
M1 ag parental: nonselective activator or artifact in parental CHO-K1 cells | Fluo-8 calcium fluorescence; scaled to maximal ATP response, vehicle zero | activation, % at 3 µM | 0.48% of 360,000 active; in the data active means activation above about 15%;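 further: untransfected CHO-K1 host cells lacking M1 receptor as counterscreen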
OX1R antag-1: blocks the human orexin 1 receptor | O43613 | OX1R-expressing cells, FRET antagonist read-out | inhibition, % at 6.6 µM | 1.8% of 330,000 active | AID 485270; in the data active means inhibition mostly above about 38%, no sharp cut-off; inactive means mostly below about 40%;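 further: 0% = agonist challenge alone and 100% = reference antagonist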
Target sequence (O43613 whole entry, looked up): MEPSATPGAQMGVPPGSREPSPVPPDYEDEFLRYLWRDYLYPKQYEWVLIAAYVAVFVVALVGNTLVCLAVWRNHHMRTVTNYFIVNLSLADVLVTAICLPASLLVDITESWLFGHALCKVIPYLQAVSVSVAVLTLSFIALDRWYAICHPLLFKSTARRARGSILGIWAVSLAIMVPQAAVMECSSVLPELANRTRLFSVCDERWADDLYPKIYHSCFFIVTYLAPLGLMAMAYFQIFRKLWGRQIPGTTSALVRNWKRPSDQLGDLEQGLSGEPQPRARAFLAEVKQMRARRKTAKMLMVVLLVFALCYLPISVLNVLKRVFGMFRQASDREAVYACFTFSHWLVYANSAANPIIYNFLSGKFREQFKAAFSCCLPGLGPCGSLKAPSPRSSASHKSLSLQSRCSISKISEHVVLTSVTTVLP
OX1R antag-2: antagonists of human orexin 1 receptor. CHO/OX1R cells, Fluo-8 calcium fluorescence, orexin A. inhibition, % at 5 µM. 0.43% of 330,000 active;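 active means inhibition above its plate's threshold, mean inhibition of all tested compounds on the plate plus 3 SD, cut at about 37% in these data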;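 further: 0% = orexin A challenge wells and 100% = SB-334867-A antagonist wells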
CHO-K1 Ca antag: counter-screen for M1 antagonists: effect in parental CHO-K1 cells. 0.6% of 360,000 active. ATP-induced calcium, Fluo-8 fluorescence. inhibition, % at 3 µM;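 active means inhibition above a per-plate cutoff, the plate's mean sample inhibition plus 3 SD, cut at about 24% in these data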;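 further: 0% = DMSO plus EC80 ATP and 100% = DMSO alone without ATP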
M1 PAM parental: nonselective activator or artifact in parental CHO-K1 calcium assay. activation, % at 3 µM. 0.02% of 360,000 active. ATP EC20, Fluo-8 calcium fluorescence; 0% at ATP EC20, 100% at ATP max;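 active means activation above the run cutoff, the mean activation of all test compounds plus 3 SD, cut at about 40% in these data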;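 further: peak over basal fluorescence ratio in a 140 s read after ATP addition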
CHO parental Ca: signal in parental CHO cells, OX1R antagonist counter-screen; parental CHO-K1, ATP-induced calcium, Fluo-8 fluorescence; inhibition, % at 5.6 µM; 0.63% of 330,000 active; AID 463079;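 active means inhibition above that plate's mean sample inhibition plus 3 SD, cut at about 26% in these data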;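 further: 0% = ATP-challenged DMSO wells and 100% = DMSO wells without ATP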
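Test system: parental CHO cells; detection: calcium-sensitive Fluo-8 fluorescence; evaluation: percent inhibition of calcium signal; also added: ATP as calcium-mobilizing challenge; repeats: one well per compound; control set: ATP-challenged DMSO wells low, unchallenged DMSO wells high; compound: single nominal dose of 5.6 µM per compound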
OX1R HTRF conf: confirmation of human orexin 1 receptor antagonists, HTRF format | shares compounds with OX1R antag-1 | OX1R-expressing cells, HTRF antagonist assay | inhibition, % at 6.6 µM | 49% of 1,800 active | AID 492964; in the data active means inhibition above about 55%;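 further: CHO cells expressing OX1R stimulated with orexin A at about EC80; 0% = agonist challenge alone and 100% = reference antagonist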
CHO-K1 HTRF: counter-screen for OX1R antagonists: effect in parental CHO-K1 cells; AID 493232; shares compounds with OX1R antag-1; HTRF counterscreen; 48% of 1,800 active; inhibition, % at 6.6 µM; in the data active means inhibition above about 17%;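 further: 0% = agonist challenge with vehicle and 100% = vehicle alone without agonist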
* marks the source's active call; other numbers are inactive results.

Screening CCOC(=O)c1sc(N=Nc2c(O)[nH]c(=O)[nH]c2=O)c(C(=O)OCC)c1C returned OX1R antag-1 7.2, OX1R antag-2 -5.9 and CHO parental Ca 4.2.
Screening Nc1cc(Cl)c2nonc2c1[N+](=O)[O-] returned M1 ag parental 1.0, OX1R antag-1 113.3*, OX1R antag-2 31.1, CHO-K1 Ca antag 11.8, M1 PAM parental 16.2, CHO parental Ca 25.0, OX1R HTRF conf 84.8* and CHO-K1 HTRF 84.5*.
CCOC(=O)Cn1cc([N+](=O)[O-])nc1[N+](=O)[O-] was read as M1 ag parental 0.4, OX1R antag-1 92.3*, OX1R antag-2 -13.5, CHO-K1 Ca antag -13.7, M1 PAM parental 9.6, CHO parental Ca -0.2, OX1R HTRF conf 42.1 and CHO-K1 HTRF 53.2*.
For Cc1cc(C(=O)O)c(C)n1C1CC1 the results were M1 ag parental 0.2, OX1R antag-1 7.3, OX1R antag-2 -8.9, CHO-K1 Ca antag 3.7, M1 PAM parental -18.5 and CHO parental Ca -10.0.
For COc1ccc(NC(=S)N2Cc3ccccc3-n3nncc3C2)c(OC)c1 the results were M1 ag parental 2.6, CHO-K1 Ca antag -7.0 and M1 PAM parental 14.2.
Screening O=c1[nH]c(O)c(N=Nc2ccc([N+](=O)[O-])cc2)c(=O)[nH]1 returned M1 ag parental 0.4, OX1R antag-1 88.8*, OX1R antag-2 -24.6, CHO-K1 Ca antag -16.5, M1 PAM parental 19.1, CHO parental Ca 1.7, OX1R HTRF conf 61.9* and CHO-K1 HTRF 98.6*.
`C[n+]1ccc(-c2ccccc2)c2ccccc21` gave M1 ag parental -0.2, OX1R antag-1 96.5*, OX1R antag-2 4.2, CHO-K1 Ca antag -4.0, M1 PAM parental 6.5, CHO parental Ca -1.4, OX1R HTRF conf 76.5* and CHO-K1 HTRF 84.0*.
Screening C[C@H]1CN([C@@H](C)CO)C(=O)CCCn2nncc2CO[C@@H]1CN(C)C(=O)Oc1ccccc1 returned M1 ag parental -0.2, CHO-K1 Ca antag -4.1 and M1 PAM parental -4.5.
`CCCCCCC[n+]1ccc(-c2cc[n+](CCCCCCC)cc2)cc1` gave M1 ag parental -0.1, OX1R antag-1 140.1*, OX1R antag-2 -10.4, CHO-K1 Ca antag 3.3, M1 PAM parental -7.3, CHO parental Ca -10.4, OX1R HTRF conf 60.3* and CHO-K1 HTRF 91.5*.
`COc1cc2c(cc1OC)C(C(=O)NC(C)C)C1CCCCN1C2=O` (centres undefined) gave M1 ag parental 0.6, OX1R antag-1 13.9, OX1R antag-2 -15.2, CHO-K1 Ca antag -9.1, M1 PAM parental 1.9 and CHO parental Ca 5.3.
Screening Cc1ccc(N=Nc2c(O)[nH]c(=O)[nH]c2=O)c([N+](=O)[O-])c1 returned M1 ag parental 0.1, OX1R antag-1 123.8*, OX1R antag-2 -7.5, CHO-K1 Ca antag 2.9, M1 PAM parental -2.2, CHO parental Ca -3.2, OX1R HTRF conf 38.0 and CHO-K1 HTRF 56.2*.
Screening c1ccc2c[n+](CCCCCCCCCC[n+]3ccc4ccccc4c3)ccc2c1 returned M1 ag parental 1.1, CHO-K1 Ca antag -16.6 and M1 PAM parental 12.6.
Screening C[C@]12CCC3C(CC[C@H]4C[C@H](O)CC[C@]34C)C1[C@@H](O)[C@@H](O)[C@@H]2O (some centres undefined) returned M1 ag parental 0.8, OX1R antag-1 0.3, OX1R antag-2 0.2, CHO-K1 Ca antag -3.1, M1 PAM parental 12.2 and CHO parental Ca -8.5.
CCc1nnc(NC(=O)CCc2nc(C3=CCN(C)CC3)no2)s1 was read as M1 ag parental 0.0, OX1R antag-1 98.2*, OX1R antag-2 -0.8, CHO-K1 Ca antag -5.6, M1 PAM parental 1.8, CHO parental Ca -4.2, OX1R HTRF conf 14.2 and CHO-K1 HTRF 10.8.
`O=c1[nH]c(O)c(C=Nc2ccccc2[N+](=O)[O-])c(=O)[nH]1` gave OX1R antag-1 17.8, OX1R antag-2 -16.9 and CHO parental Ca -7.0.
N#CC1=C(N)Oc2c(c(=O)sc3ccccc23)C1c1cccnc1 (centres undefined) was read as M1 ag parental 0.1, OX1R antag-1 -1.3, OX1R antag-2 -20.3, CHO-K1 Ca antag -11.4, M1 PAM parental 4.1 and CHO parental Ca -1.8.
Screening O=C1NC(=O)C(=Cc2ccc(N3CCOCC3)o2)C(=O)N1 returned M1 ag parental 2.5, OX1R antag-1 92.2*, OX1R antag-2 -15.1, CHO-K1 Ca antag 1.4, M1 PAM parental -9.6, CHO parental Ca 2.6, OX1R HTRF conf 49.6 and CHO-K1 HTRF 99.2*.
For Cc1ccc(C(=O)O)cc1N=Nc1c(O)[nH]c(=O)[nH]c1=O the results were M1 ag parental 1.0, OX1R antag-1 154.1*, OX1R antag-2 3.5, CHO-K1 Ca antag -19.0, M1 PAM parental 5.7, CHO parental Ca -2.6, OX1R HTRF conf 57.5* and CHO-K1 HTRF 100.7*.
CC(C)c1ccc(N=Nc2c(O)[nH]c(=O)[nH]c2=O)cc1 was read as M1 ag parental 0.3, OX1R antag-1 19.9, OX1R antag-2 -7.5, CHO-K1 Ca antag -3.9, M1 PAM parental 14.2 and CHO parental Ca -0.5.
Screening O=C(O)c1cccc(N=Nc2c(O)[nH]c(=O)[nH]c2=O)c1 returned M1 ag parental 0.2, OX1R antag-1 137.7*, OX1R antag-2 3.3, CHO-K1 Ca antag -8.1, M1 PAM parental -0.6, CHO parental Ca -12.9, OX1R HTRF conf 61.8* and CHO-K1 HTRF 92.3*.
For CN1CCN(c2ccc([N+](=O)[O-])c(N3CCCCC3)c2)CC1 the results were M1 ag parental 0.2, OX1R antag-1 23.5, OX1R antag-2 -9.1, CHO-K1 Ca antag -11.9, M1 PAM parental 12.3 and CHO parental Ca 1.5.
`O=C1OC(c2ccc([N+](=O)[O-])cc2)=N/C1=C/N1CC2CC(C1)c1cccc(=O)n1C2` (centres undefined) gave M1 ag parental 0.2, OX1R antag-1 80.4*, OX1R antag-2 -5.0, CHO-K1 Ca antag 20.5, M1 PAM parental -20.2, CHO parental Ca -16.2, OX1R HTRF conf 24.9 and CHO-K1 HTRF 17.7*.
